{"source": "paper PMC9066373", "about": "(Journal for Immunotherapy of Cancer, 2022)", "tested_on": "HHD-DR1 mice", "test": "Immunization of HHD-DR1 mice, IFN-γ ELISPOT of splenocytes", "type": "in vivo", "conditions": "HHD-DR1 mice n=4, poly(I:C), in words", "method_in_brief": "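HHD-DR1 transgenic mice (human HLA-A*02.01 and HLA-DRB1*01; n=4/group) received a CD8 neoantigen peptide with poly(I:C), combined with a CD4 neoantigen peptide, anti-CD40 or both. Adjuvants were given at 50 µg/mouse. Class I peptide was injected s.c.; class II peptide i.v., boosted 1 week later. Spleens were taken 7 days after the last dose. Splenocytes (8×10⁵/well) were peptide-stimulated (10–0.01 µM) for 24 h and read by IFN-γ ELISPOT, no-peptide background subtracted.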", "data": [{"sequence": "KYVYDFGVSV", "values": [{"measurement": "Response against KYV when antiCD40 is added to KYV plus EVT", "result": "antiCD40 did not improve responses"}]}]}
